Ecoli rRNA inh – inhibits bacterial ribosomal RNA function over humanized ribosomes; E. coli WT GFP vs humanized-ribosome RFP mutants, fluorescence, 24 h; stronger effect = lower value; DMSO median 0, no signal -100; GFP signal change (wild-type ribosome), % (test concentration not listed); actives 1.6% (n = 350,000); AID 720706;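 active means significant combined selectivity score with lowered wild-type GFP, culture density cut under 30%, mutant RFP and density less affected; inactive means any of these conditions unmet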
E-selectin induc – E-selectin induction on HUVECs; P16581; HUVEC E-selectin immunofluorescence imaging; normalized: neutral wells 0, TNF-alpha wells 100; activation, % at 7.58 µM; actives 0.37% (n = 260,000); AID 686992;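 active means mean E-selectin-positive cell signal at least 10% of the positive control, reached in at least 60% of replicates, without over 20% cell loss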
Target sequence (P16581 whole entry, looked up): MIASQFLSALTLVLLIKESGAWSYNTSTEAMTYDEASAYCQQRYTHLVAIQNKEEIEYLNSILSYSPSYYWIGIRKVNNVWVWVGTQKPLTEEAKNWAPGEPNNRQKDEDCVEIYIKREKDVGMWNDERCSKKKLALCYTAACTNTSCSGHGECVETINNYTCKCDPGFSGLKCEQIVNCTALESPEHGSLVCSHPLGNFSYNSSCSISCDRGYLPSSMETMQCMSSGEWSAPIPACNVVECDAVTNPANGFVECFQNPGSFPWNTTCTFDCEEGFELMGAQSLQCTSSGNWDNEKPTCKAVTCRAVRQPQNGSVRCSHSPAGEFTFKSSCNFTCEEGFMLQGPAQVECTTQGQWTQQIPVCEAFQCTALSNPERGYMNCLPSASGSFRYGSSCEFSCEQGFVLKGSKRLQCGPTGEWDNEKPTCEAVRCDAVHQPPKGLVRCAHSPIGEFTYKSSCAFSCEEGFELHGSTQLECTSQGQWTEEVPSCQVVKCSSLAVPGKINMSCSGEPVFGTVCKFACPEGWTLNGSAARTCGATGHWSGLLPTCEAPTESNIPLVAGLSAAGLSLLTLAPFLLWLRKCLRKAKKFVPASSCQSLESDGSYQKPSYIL
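Test system: HUVEC; input: 3,000 HUVEC/well; measured by: immunofluorescence imaging; read-out: % PE-positive cells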
AF4-AF9 inh – inhibitors of human MLL-AF4/AF9 interaction; P42568; AlphaScreen, biotin-AF4 peptide binding to FLAG-AF9; inhibition, % at 10 µM; actives 0.47% (n = 350,000);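 active means every replicate reaching a set inhibition limit, whatever the replicate mean, cut at about 25% in these data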;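 further: 0% = plate neutral control median and 100% = total signal loss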
ERAP1 inh – inhibitors of human ERAP1 aminopeptidase; Q9NZ08; recombinant ERAP1, Leu-AMC fluorescence, 60 min; inhibition, % at 10.7 µM; actives 0.15% (n = 340,000); AID 652197;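 active means mean replicate inhibition of at least 30%, or all replicates individually reaching that 30% level; inactive means mean below 30% and not every replicate reaching it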;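 further: 0% = neutral control wells and 100% = L-leucinethiol positive control wells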
S100A4 MyoIIA – S100A4-myosin IIA interaction inhibition | P26447 | S100A4/TAMRA-MyoIIA peptide fluorescence polarization | inhibition, % at 10.7 µM | actives 0.14% (n = 360,000) | AID 652163;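 active means mean inhibition of at least 70% across replicates, with every replicate also reaching that level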
Target sequence (P26447 whole entry, looked up): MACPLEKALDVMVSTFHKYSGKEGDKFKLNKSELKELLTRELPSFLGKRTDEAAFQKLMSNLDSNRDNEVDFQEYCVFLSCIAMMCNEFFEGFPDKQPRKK
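Test system: S100A4 monomer protein. Medium: HEPES buffer with Ca2+, pH 7.2. Reagent: fluorescent myosin IIA peptide, 5 nM. Compound dosing: single-point compound testing. Timing: 5 min between mix addition and reading. Benchmarks: DMSO neutral and TFP positive wells.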
SIRT5 block – inhibitors of human sirtuin-5 desuccinylase | Purified SirT5, succinyl-peptide AMC, trypsin-coupled fluorescence | inhibition, % at 15 µM | Q9NXA8 | actives 1.1% (n = 330,000); in the data active means inhibition above about 15%
* = called active by the depositor; i = inactive; · = no result given; ! = not active in a repeat. The list is not random: actives were taken first. Their share in the collection is about 3.4%.

SMILES | Ecoli rRNA inh | E-selectin induc | AF4-AF9 inh | ERAP1 inh | S100A4 MyoIIA | SIRT5 block
O=C(C[C@@H]1CC[C@@H]2[C@H](COC[C@H](O)CN2C(=O)c2ccc(F)cc2)O1)Nc1nccs1 | -0.3 | 0.3 | -1.8 | -0.4 | -4.8 | 2.8
CN1c2ccc(C3=CCCCC3)cc2[C@H]2[C@H](CCN2C(=O)C2CCCCC2)[C@@H]1CO | -4.6 | 1.1 | 30.4* | 0.5 | -0.1 | 9.1
C[C@@H]1CN([C@@H](C)CO)C(=O)c2cc(NS(=O)(=O)c3cn(C)cn3)ccc2O[C@@H](C)CCCCO[C@@H]1CN(C)CC1CCCCC1 | 1.5 | -0.3 | -4.7 | -3.0 | -24.3 | -1.5
O=C(c1ccc(NC2=NC3CS(=O)(=O)CC3S2)cc1)N1CCN(c2ccccc2F)CC1 (centres undefined) | 13.7 | 0.1 | 48.3* | 3.7 | -1.3 | 2.8
C=CCNC(=O)COc1c(C)ccc(C)c1C | -2.7 | 1.4 | -1.5 | 3.5 | 1.0 | 22.7*
CCOc1ccc(NC(=O)COn2nnc3ccc(S(=O)(=O)N4CCOCC4)cc32)cc1 | -29.4* | · | 2.1 | -0.6 | 1.4 | 3.6
CCCNC(=O)N1CC(=O)N2[C@H](CO)[C@H](c3ccc(C#Cc4ccccc4)cc3)[C@@H]2C1 | 4.6 | · | · | · | · | ·
COc1ccc(S(=O)(=O)N(C)C[C@@H]2Oc3c(NC(=O)c4ccc(-c5nccs5)cc4)cccc3C(=O)N([C@@H](C)CO)C[C@H]2C)cc1 | -56.8 | · | · | · | · | ·
Cc1ccc(S(=O)(=O)N(C)C[C@H]2Oc3ccc(NC(=O)Cn4cnnn4)cc3CC(=O)N([C@@H](C)CO)C[C@H]2C)cc1 | 1.8 | -0.1 | 5.1 | 1.5 | -35.9 | 34.4*
Cc1cc(=O)oc2c(CN3CCCC3)c(O)ccc12 | 10.3 | 0.2 | -0.9 | 40.7* | -5.5 | -171.1
COc1ccc2c3c([nH]c2c1)[C@@H](CO)N(C(=O)CN(C)C)CC31CN(Cc2ccncc2)C1 | 2.3 | -0.3 | 9.9 | · | · | ·
COc1ccc2c3c(n(C)c2c1)[C@H](CO)N(Cc1ccccc1)CC31CCN(CC2CC2)CC1 | 4.0 | -0.4 | 17.7 | 0.7 | 10.8 | ·
O=C(Nc1ccc(Cl)cc1)NN1CCCCCC1 | -31.6 | -1.5 | -10.7 | 6.1 | -2.0 | ·
C[C@H]1CN([C@@H](C)CO)C(=O)Cc2cc(NC(=O)CCN3CCOCC3)ccc2O[C@H]1CN(C)S(=O)(=O)c1ccc(Cl)cc1 | 1.3 | 0.4 | 1.1 | 1.6 | 6.6 | -3.8
C[C@@H]1CCCCO[C@@H](CN(C)C(=O)NC2CCCCC2)[C@@H](C)CN([C@@H](C)CO)C(=O)c2cc(NC(=O)Nc3ccccc3)ccc2O1 | 0.3 | 0.4 | 0.0 | -1.6 | 6.0 | 3.2
O=C(C[C@H]1CC[C@@H]2[C@H](COC[C@H](O)CN2S(=O)(=O)c2cccc(F)c2)O1)NCc1ccncn1 | i | -0.1 | · | · | · | ·
Cc1ccc(C(=O)O)cc1-c1ccc(C=C2C(=O)c3ccccc3C2=O)o1 | 8.9 | · | 0.3 | 3.5 | -3.9 | 7.5
O=C(C[C@H]1C[C@@H]2c3cc(NC(=O)c4cccnc4)ccc3O[C@@H]2[C@@H](CO)O1)NC1CCCCC1 | -2.5 | 0.5 | -3.7 | -0.3 | -20.0 | -1.6
CC(=O)NC1=NC(=O)/C(=C/c2cc(C)n(-c3cccc(C(=O)O)c3)c2C)S1 | -1.1 | · | -4.0 | 9.7 | 6.2 | 20.5*
COc1ccc(N(CC(=O)Nc2ccc(C)c(C)c2)S(=O)(=O)c2c(C)noc2C)cc1 | -8.2 | -0.2 | -8.0 | 3.6 | -8.7 | 0.0
C=CCN=c1scc(-c2ccc(F)cc2)n1/N=C/c1ccccn1 | -13.9 | 1.0 | 9.9 | -1.4 | -0.2 | -1.3
Cc1ccc(S(=O)(=O)N(C)C[C@H]2OCc3cn(nn3)CCCC(=O)N([C@@H](C)CO)C[C@H]2C)cc1 | -0.3 | 0.3 | 3.4 | 0.9 | 5.4 | -1.5
NS(=O)(=O)c1ccc(Sc2nc3ccccc3s2)c([N+](=O)[O-])c1 | -25.1* | · | 4.2 | · | -3.3 | -2.0
N=c1c2c(ncn1CCCO)Oc1ccc3ccccc3c1C2c1ccccc1 (centres undefined) | -19.4* | -0.3 | 11.3 | -0.2 | 2.1 | 4.6
CCCN1[C@@H]2c3ccc(-c4cccc(F)c4)c(=O)n3C[C@H]1[C@H](CO)[C@H]2C(=O)N(C)C | 3.1 | -0.3 | -10.7 | -7.0 | 1.5 | -3.0
SMILES | Ecoli rRNA inh | E-selectin induc | AF4-AF9 inh | ERAP1 inh | S100A4 MyoIIA | SIRT5 block
COc1ccc(NC(=O)CSc2nc3c(c(=O)n(C)c(=O)n3C)n2C)c(OC)c1 | 1.1 | · | -0.6 | -0.9 | -1.5 | -4.1
O=C(Nc1ccc(Cl)cc1)N1C[C@@H]2[C@H](c3ccccc31)[C@@H](CO)N2C(=O)c1ccccn1 | -25.4* | -0.2 | · | · | · | ·
Clc1ccccc1/C=N/N1CCN(Cc2ccccc2)CC1 | -16.0 | · | 34.2* | -3.1 | -0.9 | 1.9
CC(C)n1c(N2CCN(C(=O)Nc3ccc(Cl)cc3)CC2)nc2ccccc21 | -37.6 | -0.1 | -1.9 | -0.8 | -3.4 | -4.3
Cc1ccccc1S(=O)(=O)N1CC(=O)N2[C@@H](CO)[C@H](c3ccc(C#CCC4CCCC4)cc3)[C@@H]2C1 | 2.2 | -0.8 | -0.9 | 2.0 | -21.4 | 16.3*
COc1ccc(C2CCCN2C(=O)Nc2ccc(C)c(C)c2)cc1OC (centres undefined) | -8.1 | 0.4 | -5.7 | -6.1 | -0.6 | 15.8*
Cc1cc(NC(=S)N(Cc2ccc(Cl)cc2)Cc2ccc(C(=O)O)cc2)ccc1Cl | -57.5 | · | -3.3 | 1.5 | 2.1 | 4.7
COc1cc2c(cc1OC)CN(CCC(C)c1ccc(Cl)cc1)CC2 (centres undefined) | -32.6* | 0.1 | 8.9 | · | -3.2 | -3.4
CC(C)(C)NC(=S)Nc1cccc(C(F)(F)F)c1 | -48.5* | 1.0 | -2.1 | -0.8 | -3.0 | 0.0
CCn1c(SCC(=O)NCc2ccccc2)nnc1C(CO)NC(=O)c1ccccc1 (centres undefined) | 7.3 | 2.3 | -0.5 | 32.4* | -1.1 | -1.0
CCCC#Cc1ccc([C@H]2[C@@H](CO)N3CCCCN(CC4CC4)C[C@H]23)cc1 | · | · | 16.1 | -0.4 | -7.0 | -4.7
O=C(Nc1ccc(F)cc1)c1ccc(C(=O)N2CCOCC2)cc1 | 13.7 | -0.1 | · | 1.4 | 4.1 | -3.6
Cn1c(=O)c2c(-c3ccccc3)n(-c3cccc(O)c3)cc2n(C)c1=O | 7.3 | -1.3 | 3.8 | 0.8 | 1.4 | 38.7*
CC(=O)NC1=NC(=O)/C(=C/c2cc(C)n(-c3ccc(NC(C)=O)cc3)c2C)S1 | -29.1* | 0.7 | 1.7 | 6.7 | -0.1 | -1.9
CC(C)CC#Cc1ccc2c(c1)O[C@H](CN(C)C(=O)C1CCC1)[C@H](C)CN([C@@H](C)CO)S2(=O)=O | -7.8 | 1.9 | 3.3 | -1.5 | 31.3 | 7.2
